Results published in ChEMBL document CHEMBL5724801, “EUbOPEN Chemogenomics Library - Multiplex” (2024).
“And” between values parts separate entries of the source, which are not always exact repeats. Equal values may be shown once.

Test system: HEK-293T
Experiment: Multiplex assay against HEK293T
Assay type: toxicity, cell-based
Conditions: human
In short: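 Live cells were stained at seeding with Hoechst33342, BioTracker Green Microtubule Cytoskeleton Dye, MitoTracker Red and Annexin V Alexa Fluor 680, then imaged on a CQ1 microscope at 37°C and 5% CO2 after compound addition. CellPathfinder machine-learning gating split cells into Hoechst high-intensity objects or normal cells. Normal cells were split into healthy, pyknosed or fragmented nuclei, and pyknosed cells into mitotic or apoptotic. Tubulin, mitochondrial-mass and membrane-permeability phenotypes are per cents of healthy-nucleus cells.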

[1] = 12 h, 1 µM, compound concentration 1 uM
[2] = 12 h, 10 µM, compound concentration 10 uM
[3] = 24 h, 1 µM, compound concentration 1 uM
[4] = 24 h, 10 µM, compound concentration 10 uM
[5] = 48 h, 1 µM, compound concentration 1 uM
[6] = 48 h, 10 µM, compound concentration 10 uM

O=c1cccc2n1C[C@@H]1CNC[C@H]2C1 [CYTISINICLINE]
Population Apoptotic (%) [1]: 13.38% and 21.1% | Population Fragmented Nuclei (%) [1]: 1.29% and 6.54% | Population Healthy Nuclei (%) [1]: 52.75% and 22.22% | Population Hoechst High Intensity Objects (%) [1]: 0.64% and 0% | Population Membrane Permeable-Phenotype (%) [1]: 0.61% and 0% | Population Mitochondria Different-Phenotype (%) [1]: 39.26% and 17.65% | Population Mitotic Cells (%) [1]: 86.62% and 78.9% | Population Normal (%) [1]: 99.36% and 100% | Population Pyknosed Nuclei (%) [1]: 45.95% and 71.24% | Total Cell Count [1]: 311 and 153 | Population Apoptotic (%) [2]: 15.45% and 10.14% | Population Fragmented Nuclei (%) [2]: 3.17% and 4.62% | Population Hoechst High Intensity Objects (%) [2]: 0% | Population Membrane Permeable-Phenotype (%) [2]: 0.66% and 0% | Population Mitochondria Different-Phenotype (%) [2]: 17.11% and 7.41% | Population Mitotic Cells (%) [2]: 84.55% and 89.86% | Population Normal (%) [2]: 100% | Population Pyknosed Nuclei (%) [2]: 43.31% and 79.77% | Total Cell Count [2]: 284 and 173 | Population Apoptotic (%) [3]: 15.52% and 25.56% | Population Fragmented Nuclei (%) [3]: 1.39% and 3.33% | Population Healthy Nuclei (%) [3]: 75.5% and 36.67% | Population Hoechst High Intensity Objects (%) [3]: 0.2% and 0% | Population Membrane Permeable-Phenotype (%) [3]: 1.32% and 5.45% | Population Mitochondria Different-Phenotype (%) [3]: 17.41% and 14.55% | Population Mitotic Cells (%) [3]: 84.48% and 74.44% | Population Normal (%) [3]: 99.8% and 100% | Population Pyknosed Nuclei (%) [3]: 23.11% and 60% | Population Tubulin-Different-Phenotype (%) [3]: 11.08% and 16.36% | Population Apoptotic (%) [4]: 18.82% and 14.41% | Population Fragmented Nuclei (%) [4]: 2.13% and 5.14% | Population Healthy Nuclei (%) [4]: 81.43% and 42.99% | Population Hoechst High Intensity Objects (%) [4]: 0% | Population Membrane Permeable-Phenotype (%) [4]: 0.24% and 0% | Population Mitochondria Different-Phenotype (%) [4]: 15.44% and 7.61% | Population Mitotic Cells (%) [4]: 81.18% and 85.59% | Population Normal (%) [4]: 100% | Population Tubulin-Different-Phenotype (%) [4]: 7.6% and 1.09% | Total Cell Count [4]: 517 and 214 | Population Fragmented Nuclei (%) [5]: 2.45% and 3.98% | Population Healthy Nuclei (%) [5]: 88.37% and 61.69% | Population Hoechst High Intensity Objects (%) [5]: 0% | Population Membrane Permeable-Phenotype (%) [5]: 2.27% and 1.61% | Population Mitochondria Different-Phenotype (%) [5]: 16.42% and 20.97% | Population Mitotic Cells (%) [5]: 94.29% and 66.67% | Population Normal (%) [5]: 100% | Population Apoptotic (%) [6]: 9.77% and 19.7% | Population Fragmented Nuclei (%) [6]: 5.36% and 2.25% | Population Healthy Nuclei (%) [6]: 85.61% and 79.15% | Population Hoechst High Intensity Objects (%) [6]: 0.14% and 0% | Population Membrane Permeable-Phenotype (%) [6]: 5.39% and 1.78% | Population Mitochondria Different-Phenotype (%) [6]: 8.88% and 16.01% | Population Mitotic Cells (%) [6]: 90.23% and 80.3% | Population Normal (%) [6]: 99.86% and 100% | Population Pyknosed Nuclei (%) [6]: 9.03% and 18.59%

C[C@@H]1C[C@H]2[C@@H]3CCC4=CC(=O)C=C[C@]4(C)[C@@]3(F)[C@@H](O)C[C@]2(C)[C@@]1(O)C(=O)CO [DEXAMETHASONE]
Population Apoptotic (%) [1]: 37% and 53% | Population Fragmented Nuclei (%) [1]: 8% and 7% | Population Healthy Nuclei (%) [1]: 78% and 80% | Population Hoechst High Intensity Objects (%) [1]: 2% and 8% | Population Membrane Permeable-Phenotype (%) [1]: 1% and 0% | Population Mitochondria Different-Phenotype (%) [1]: 45% and 62% | Population Mitotic Cells (%) [1]: 62% and 46% | Population Normal (%) [1]: 97% and 91% | Population Pyknosed Nuclei (%) [1]: 12% | Population Tubulin-Different-Phenotype (%) [1]: 24% and 26% | Total Cell Count [1]: 420 and 372 | Population Apoptotic (%) [2]: 37% and 44% | Population Fragmented Nuclei (%) [2]: 7% and 5% | Population Healthy Nuclei (%) [2]: 79% and 81% | Population Hoechst High Intensity Objects (%) [2]: 6% and 14% | Population Membrane Permeable-Phenotype (%) [2]: 0% | Population Mitochondria Different-Phenotype (%) [2]: 44% and 69% | Population Mitotic Cells (%) [2]: 62% and 55% | Population Normal (%) [2]: 93% and 85% | Population Pyknosed Nuclei (%) [2]: 13% | Population Tubulin-Different-Phenotype (%) [2]: 33% and 39% | Total Cell Count [2]: 374 and 436 | Population Apoptotic (%) [3]: 31% and 42% | Population Fragmented Nuclei (%) [3]: 9% and 12% | Population Healthy Nuclei (%) [3]: 78% and 79% | Population Hoechst High Intensity Objects (%) [3]: 4% and 7% | Population Membrane Permeable-Phenotype (%) [3]: 0% | Population Mitochondria Different-Phenotype (%) [3]: 30% and 45% | Population Mitotic Cells (%) [3]: 68% and 57% | Population Normal (%) [3]: 95% and 92% | Population Pyknosed Nuclei (%) [3]: 12% and 8% | Population Tubulin-Different-Phenotype (%) [3]: 17% | Total Cell Count [3]: 569 and 499 | Population Apoptotic (%) [4]: 36% and 44% | Population Fragmented Nuclei (%) [4]: 8% and 9% | Population Healthy Nuclei (%) [4]: 74% and 79% | Population Hoechst High Intensity Objects (%) [4]: 6% and 15% | Population Membrane Permeable-Phenotype (%) [4]: 0% | Population Mitochondria Different-Phenotype (%) [4]: 30% and 43% | Population Mitotic Cells (%) [4]: 63% and 56% | Population Normal (%) [4]: 93% and 84% | Population Pyknosed Nuclei (%) [4]: 16% and 11% | Population Tubulin-Different-Phenotype (%) [4]: 29% and 22% | Total Cell Count [4]: 453 and 513 | Population Apoptotic (%) [5]: 30% and 27% | Population Fragmented Nuclei (%) [5]: 15% | Population Healthy Nuclei (%) [5]: 77% and 78% | Population Hoechst High Intensity Objects (%) [5]: 1% and 3% | Population Membrane Permeable-Phenotype (%) [5]: 1% and 0% | Population Mitochondria Different-Phenotype (%) [5]: 18% and 27% | Population Mitotic Cells (%) [5]: 69% and 72% | Population Normal (%) [5]: 98% and 96% | Population Pyknosed Nuclei (%) [5]: 7% and 6% | Population Tubulin-Different-Phenotype (%) [5]: 12% and 15% | Total Cell Count [5]: 915 and 685 | Population Apoptotic (%) [6]: 25% and 50% | Population Fragmented Nuclei (%) [6]: 15% and 16% | Population Healthy Nuclei (%) [6]: 76% | Population Hoechst High Intensity Objects (%) [6]: 3% and 6% | Population Membrane Permeable-Phenotype (%) [6]: 0% | Population Mitochondria Different-Phenotype (%) [6]: 18% and 28% | Population Mitotic Cells (%) [6]: 75% and 49% | Population Normal (%) [6]: 96% and 93% | Population Pyknosed Nuclei (%) [6]: 7% | Population Tubulin-Different-Phenotype (%) [6]: 14% and 19% | Total Cell Count [6]: 760 and 756
